Measurements collected from several papers.
Each line is one published result; the experiments were not run side by side.
Target: Delta-type opioid receptor (OPRD1, Homo sapiens, UniProt P41143)
Observed: ligand displacement
Tested at: 10 µM

SMILES	test	inhibition [%]
O=C(c1ccc(Cl)cc1)N(Cc1ccccc1)C1CCCCC1		33.4
O=C1N=C(N2CCCCN2)S/C1=C\c1ccc(F)cc1O	radioligand	13
CCCNc1nc2ccccc2n1Cc1ccc(Cl)cc1		-5.69
Cc1cc(-c2nc(CN3CCNCC3)no2)cc2c1C(=O)N(Cc1ccc(OC(F)(F)F)cc1)C2	radioligand	45
CCN(CC)c1ccc(C2Nc3ccc(C(=O)c4ccccc4)cc3NC3=C2C(=O)CC(C)(C)C3)cc1 (centres unmarked)	radioligand	12
CCN(Cc1ccccc1C(F)(F)F)C(=O)C1CCN(S(=O)(=O)c2ccc3[nH]ncc3c2)CC1	radioligand	6
N#Cc1cc(Cn2c(N3CCCC3)nc3ccccc32)ccc1F		-11.4
COc1cc(NC(C)=O)c(Cl)cc1C(=O)Nc1nccs1		20.9
